Reference: ChEMBL document CHEMBL1129495, “Highly selective bradykinin agonists and antagonists with replacement of proline residues by N-methyl-D- and L-phenylalanine” (J Med Chem, 1996)
Square brackets hold non-standard residues; d marks the D form. Peptide text beside a SMILES is read from it. Phe(4-guanidino) = N=C(N)Nc1ccc(C[C@H](N)C(=O)O)cc1; 2Thi = N[C@@H](Cc1cccs1)C(=O)O; Aib = CC(C)(N)C(=O)O

Experiments:
Cavia porcellus [1] = species on record: Cavia porcellus; experiment: Agonistic activity against selectivity for smooth muscle contraction in guinea pig ileum.; type: functional, Muscle tissue
Procedure, shortened: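 Isolated terminal ileum (1.5 cm) from guinea pigs fasted 16 h, in Tyrode at 37 °C. Isotonic contractions recorded under 0.5 g resting tension. Agonist activity measured by Schild 4-point method against BK doses of 1 and 2 nM, expressed as percent of BK activity.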

Rattus norvegicus [2] = species on record: Rattus norvegicus; experiment: Agonistic activity against selectivity for smooth muscle contraction in rat uterus.; type: functional, Muscle tissue
Procedure, shortened: (§1)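 Uteri from female Wistar rats (180–200 g) given diethylstilbestrol 100 µg/kg sc 16 h before use. Distal horns held in de Jalon solution at 28 °C under 0.5 g resting tension, with isotonic contractions recorded. BK was dosed every 4 min and left in the bath 45 s. Agonist activity by Schild 4-point method, expressed as percent of BK activity.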

[3] = Selectivity for rat uterus is expressed as the ratio RUT/GPI; type: functional
Procedure, shortened: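 Ratio of agonist activity (percent of BK) in estrus rat uterus to that in guinea pig ileum, both from isotonic contraction assays using the Schild 4-point method.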

Cavia porcellus [4] = species on record: Cavia porcellus; experiment: Antagonistic activity was evaluated in Guinea pig ileum assay.; type: functional; parameters: scale not given: the % may be the effect or the level left
Procedure, shortened: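 Guinea pig terminal ileum in Tyrode at 37 °C under 0.5 g tension, isotonic recording. Analog added 5 min before a cumulative BK dose–response curve (maximum at 0.3 µM BK). pA2 is the negative log of the antagonist concentration that reduces the effect of a double BK dose to that of a single dose. Means of 3–7 determinations.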

Cavia porcellus [5] = species on record: Cavia porcellus; experiment: Antagonistic activity was evaluated in Guinea pig lung strip assay.; type: functional; parameters: scale not given: the % may be the effect or the level left
Procedure, shortened: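 Lower-lobe lung strips (2–3 mm) from guinea pigs (400–600 g) in Krebs–Henseleit at 37 °C under 1 g load, with isometric tension recorded. After 1 h equilibration, peptide was given 5 min before an ED50 dose of BK. Cumulative BK curves covered 0.01–10 µM. pA2 by the van Rossum method.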

Rattus norvegicus [6] = species on record: Rattus norvegicus; experiment: Agonistic activity was evaluated in Estrus Rat Uterus Assay; type: functional; procedure, shortened: as §1

CC(C)(NC(=O)[C@H](CO)NC(=O)[C@H](Cc1ccccc1)NC(=O)CNC(=O)[C@@H]1CCCN1C(=O)[C@@H]1CCCN1C(=O)[C@@H](N)CCCN=C(N)N)C(=O)N[C@@H](Cc1ccccc1)C(=O)N[C@@H](CCCN=C(N)N)C(=O)O (H-RPPGFS[Aib]FR-OH)
Activity (Cavia porcellus [1]): 418%
Activity (Rattus norvegicus [2]): 55%
Ratio [3]: 0.13

NC(N)=NCCC[C@H](NC(=O)[C@H](Cc1cccs1)NC(=O)[C@@H]1CCCN1C(=O)[C@H](CO)NC(=O)[C@H](Cc1ccccc1)NC(=O)CNC(=O)[C@@H]1CCCN1C(=O)[C@@H]1CCCN1C(=O)[C@@H](N)CCCN=C(N)N)C(=O)O (H-RPPGFSP[2Thi]R-OH)
Activity (Cavia porcellus [1]): 40%
Activity (Rattus norvegicus [2]): 500%
Ratio [3]: 13

H-RPPGFSPFK-OH
Activity (Cavia porcellus [1]): 20%
Activity (Rattus norvegicus [2]): 0.2%
Ratio [3]: 0.01

N=C(N)Nc1ccc(C[C@H](NC(=O)[C@H](Cc2ccccc2)NC(=O)[C@@H]2CCCN2C(=O)[C@H](CO)NC(=O)[C@H](Cc2ccccc2)NC(=O)CNC(=O)[C@@H]2CCCN2C(=O)[C@@H]2CCCN2C(=O)[C@@H](N)Cc2ccc(NC(=N)N)cc2)C(=O)O)cc1 (H-[Phe(4-guanidino)]PPGFSPF[Phe(4-guanidino)]-OH)
Activity (Cavia porcellus [1]): 2%
Activity (Rattus norvegicus [2]): 0.001%
Ratio [3]: 0.001

CN(C(=O)[C@H](CO)NC(=O)[C@H](Cc1ccccc1)NC(=O)CNC(=O)[C@@H]1C[C@@H](O)CN1C(=O)[C@@H]1CCCN1C(=O)[C@H](CCCN=C(N)N)NC(=O)[C@H](N)CCCN=C(N)N)[C@H](Cc1ccccc1)C(=O)N(C)[C@@H](Cc1ccccc1)C(=O)N[C@@H](CCCN=C(N)N)C(=O)O
Activity (Cavia porcellus [4]): 0.01%
Activity (Cavia porcellus [5]): 0.45%
Activity (Rattus norvegicus [6]): 40%
Ratio [3]: 4000

NC(N)=NCCC[C@H](NC(=O)[C@H](Cc1cccs1)NC(=O)[C@@H]1CCCN1C(=O)[C@H](CO)NC(=O)[C@H](Cc1cccs1)NC(=O)CNC(=O)[C@@H]1CCCN1C(=O)[C@@H]1CCCN1C(=O)[C@@H](N)CCCN=C(N)N)C(=O)O (H-RPPG[2Thi]SP[2Thi]R-OH)
Activity (Cavia porcellus [1]): 200%
Activity (Rattus norvegicus [2]): 1000%
Ratio [3]: 5

CC(C)(NC(=O)[C@@H](Cc1ccc(Cl)cc1)NC(=O)C(Cc1ccccc1)NC(=O)CNC(=O)[C@@H]1CCCN1C(=O)[C@@H]1CCCN1C(=O)[C@@H](N)CCCN=C(N)N)C(=O)NC(Cc1ccccc1)C(=O)N[C@@H](CCCN=C(N)N)C(=O)O (stereo in doubt)
Activity (Cavia porcellus [1]): 321%
Activity (Rattus norvegicus [2]): 97%
Ratio [3]: 0.3

CC(C)(NC(=O)[C@@H](Cc1ccccc1)NC(=O)[C@H](Cc1ccccc1)NC(=O)CNC(=O)[C@@H]1CCCN1C(=O)[C@@H]1CCCN1C(=O)[C@@H](N)CCCN=C(N)N)C(=O)N[C@@H](Cc1ccccc1)C(=O)N[C@@H](CCCN=C(N)N)C(=O)O
Activity (Cavia porcellus [1]): 426%
Activity (Rattus norvegicus [2]): 124%
Ratio [3]: 0.291

CN(C(=O)[C@H](CO)NC(=O)[C@H](Cc1ccccc1)N(C)C(=O)CNC(=O)[C@@H]1C[C@@H](O)CN1C(=O)[C@@H]1CCCN1C(=O)[C@H](CCCN=C(N)N)NC(=O)[C@H](N)CCCN=C(N)N)[C@H](Cc1ccccc1)C(=O)N(C)[C@@H](Cc1ccccc1)C(=O)N[C@@H](CCCN=C(N)N)C(=O)O
Activity (Cavia porcellus [4]): 0.005%
Activity (Cavia porcellus [5]): 0.5%
Activity (Rattus norvegicus [6]): 15%
Ratio [3]: 3000

CN(C(=O)[C@H](CO)NC(=O)[C@H](Cc1ccccc1)NC(=O)CNC(=O)[C@@H]1CCCN1C(=O)[C@@H]1CCCN1C(=O)[C@H](CCCN=C(N)N)NC(=O)[C@H](N)CCCN=C(N)N)[C@@H](Cc1ccccc1)C(=O)N[C@@H](Cc1ccccc1)C(=O)N[C@@H](CCCN=C(N)N)C(=O)O
Activity (Cavia porcellus [4]): 0.07%
Activity (Cavia porcellus [5]): 0.08%
Activity (Rattus norvegicus [6]): 0.5%

CN(C(=O)[C@H](CO)NC(=O)[C@H](Cc1cccs1)NC(=O)CNC(=O)[C@@H]1C[C@@H](O)CN1C(=O)[C@@H]1CCCN1C(=O)[C@H](CCCN=C(N)N)NC(=O)[C@H](N)CCCN=C(N)N)[C@H](Cc1ccccc1)C(=O)N[C@@H](Cc1ccccc1)C(=O)N[C@@H](CCCN=C(N)N)C(=O)O
Activity (Cavia porcellus [4]): 0.006%
Activity (Cavia porcellus [5]): 0.04%
Activity (Rattus norvegicus [6]): 86%
Ratio [3]: 10000
